Source: PubChem BioAssay (several laboratories)
Compounds with a hit are over-represented: about 4.2% of the library has one in this group of screens.
AI-2 QS modul = modulators of Vibrio harveyi AI-2 quorum sensing system. Vibrio harveyi JMH597 AI-2 luminescence/OD600 ratio, 9 h; hits give low values; strain lacks LuxN and CqsS sensors; 0 = neutral-control median. activity change, % at 7.5 µM. 300,000 tested, 0.4% active; in the data active means activity change below about -75%, passing the limit was not always enough;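 further: luminescence divided by OD600 gain over 9 h not by final OD600 alone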
SUMO Mot1 rescue = SUMOylation pathway inhibition by Mot1-301 growth rescue. S. cerevisiae Mot1-301 growth rescue, ATP luminescence, 38.5C; percent above DMSO median, 100 means doubled. growth rescue, % at 18.8 µM. 320,000 tested, 1% active;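 active means every valid replicate shows activation above 250% relative to neutral control wells; inactive means the rest, any valid replicate at or below 250%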;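 further: OY570 slx delta 5 strain wells were the positive control but not used for scaling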
hERG protect = compounds protecting human hERG from proarrhythmic drug block. Q12809. CHO-hERG, FluxOR thallium flux, dofetilide IC70 present. activation (rescue from dofetilide block), less the hit threshold, % at 10 µM. 310,000 tested, 0.51% active. AID 1511;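 active means activation above the mean of controls blocked by dofetilide plus 5 SD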;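 further: thallium influx through hERG after potassium depolarization seen as dye fluorescence rise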
Target sequence (Q12809 whole entry, looked up): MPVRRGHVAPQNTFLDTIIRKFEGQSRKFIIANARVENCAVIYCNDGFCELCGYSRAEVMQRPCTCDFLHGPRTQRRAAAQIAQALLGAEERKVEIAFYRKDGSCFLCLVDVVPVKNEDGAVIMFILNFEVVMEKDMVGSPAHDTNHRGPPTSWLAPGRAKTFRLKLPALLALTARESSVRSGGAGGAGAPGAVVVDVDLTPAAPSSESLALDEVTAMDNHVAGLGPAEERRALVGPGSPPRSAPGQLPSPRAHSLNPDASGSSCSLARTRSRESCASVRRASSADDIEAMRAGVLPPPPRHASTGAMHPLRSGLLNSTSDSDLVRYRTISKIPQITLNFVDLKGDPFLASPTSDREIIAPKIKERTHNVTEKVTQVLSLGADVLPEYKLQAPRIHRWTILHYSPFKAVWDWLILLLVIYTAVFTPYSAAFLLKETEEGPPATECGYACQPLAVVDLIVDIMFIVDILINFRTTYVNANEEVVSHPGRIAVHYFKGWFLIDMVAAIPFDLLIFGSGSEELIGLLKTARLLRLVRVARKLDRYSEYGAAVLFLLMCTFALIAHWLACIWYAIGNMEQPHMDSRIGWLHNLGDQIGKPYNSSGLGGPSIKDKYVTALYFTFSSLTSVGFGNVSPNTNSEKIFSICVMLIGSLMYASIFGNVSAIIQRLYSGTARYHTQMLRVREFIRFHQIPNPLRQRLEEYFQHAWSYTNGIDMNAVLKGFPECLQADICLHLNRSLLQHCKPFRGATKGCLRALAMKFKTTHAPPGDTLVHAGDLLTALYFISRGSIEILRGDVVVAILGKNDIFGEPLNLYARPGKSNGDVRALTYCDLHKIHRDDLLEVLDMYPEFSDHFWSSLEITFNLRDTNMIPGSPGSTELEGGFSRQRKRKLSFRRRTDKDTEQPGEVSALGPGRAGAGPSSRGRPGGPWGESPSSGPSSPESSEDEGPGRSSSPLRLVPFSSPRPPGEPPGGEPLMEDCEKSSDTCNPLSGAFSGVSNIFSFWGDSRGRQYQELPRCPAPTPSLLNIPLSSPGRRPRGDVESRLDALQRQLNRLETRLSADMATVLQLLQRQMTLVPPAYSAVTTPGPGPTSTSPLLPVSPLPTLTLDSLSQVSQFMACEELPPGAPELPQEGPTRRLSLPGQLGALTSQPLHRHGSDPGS
Cl transport mod = modulates chloride dependent transport by human KCC2. Q9H2X9. KCC2 cells, thallium flux FluoZin-2 fluorescence. B-score of Tl+ flux slope (higher = more flux/activation; lower = inhibition) at 10 µM. 190,000 tested, 2.2% active;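 active means thallium flux slope and its plate-corrected score both differing from the plate sample mean at a set confidence after two filtering rounds, in either direction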;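 further: slope of fluorescence scaled to starting intensity during 10 to 20 s after thallium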
KCNQ1 act = human KCNQ1 channel potentiation or activation. CHO-K1 KCNQ1, thallium flux FluxOR fluorescence; hits give high values. B-score at 10 µM. 310,000 tested, 0.35% active;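 active means fluorescence ratio B-score, a plate-corrected score, at least three library SD, with initial intensity B-score within 5 SD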
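assay system = CHO-K1 cells stably expressing KCNQ1 | medium = assay buffer, equal DMSO in all wells | timing = 37 °C overnight plating, 90-min dark dye load, 20-min compound pretreatment | measured by = kinetic FluxOR thallium fluorescence, 10-s 1-Hz baseline, 110-s post-stimulus read | measure = fluorescence change relative to baseline, converted to B score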
KCNQ1 block = inhibitors of human KCNQ1 potassium channel; CHO-K1 KCNQ1, FluxOR thallium flux fluorescence; hits give high values; 310,000 tested, 1.3% active; B-score at 10 µM; AID 2642; P51787;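 active means compounds whose thallium flux B-score, printed positive for inhibition, exceeds three library SD while starting fluorescence stays within three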;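 further: channel opened by potassium depolarization with thallium stimulus after 20 min compound exposure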
* marks the source's active call; other numbers are inactive results.

`CCOC(=O)Cc1nnn(CC(=O)OCC)n1` gave AI-2 QS modul 27.3, SUMO Mot1 rescue 3.4, hERG protect -5.5, Cl transport mod 0.00574, KCNQ1 act inactive and KCNQ1 block inactive.
`Cc1ccc2nc3cc([N+](=O)[O-])cc([N+](=O)[O-])c3cc2c1` gave Cl transport mod -0.484.
For O=P(c1ccccc1)(c1ccccc1)N(c1ccccc1)c1ccccc1 the results were AI-2 QS modul 14.0, SUMO Mot1 rescue 36.2, hERG protect -4.2, Cl transport mod 0.017, KCNQ1 act inactive and KCNQ1 block 7*.
CSc1nc(NCc2ccco2)c2ccccc2n1 was read as AI-2 QS modul 19.0, hERG protect -4.3, KCNQ1 act inactive and KCNQ1 block inactive.
Screening O=C(NC(=S)Nc1ccc(N2CCOCC2)cc1)c1ccco1 returned AI-2 QS modul 4.5, SUMO Mot1 rescue 19.0, hERG protect -4.8, Cl transport mod 11*, KCNQ1 act inactive and KCNQ1 block inactive.
CCCCn1nnc(NC(=O)Cc2ccc(Cl)cc2)n1 was read as AI-2 QS modul -58.1, SUMO Mot1 rescue -8.5, hERG protect 6.0*, Cl transport mod -1.44, KCNQ1 act inactive and KCNQ1 block inactive.
Screening CCCCCc1ccc(OCCCC[n+]2ccc(C)cc2)c(CCCCC)c1 returned AI-2 QS modul -7.5, SUMO Mot1 rescue 68.0, hERG protect -27.5, Cl transport mod 1.24, KCNQ1 act inactive and KCNQ1 block 11*.
CC(C)n1nc(C(=O)Nc2cccc(S(=O)(=O)N3CCOCC3)c2)c2ccccc2c1=O was read as SUMO Mot1 rescue -17.1.
Clc1cccc(Cl)c1CSc1nnc(CN2CCOCC2)n1-c1ccccc1 was read as AI-2 QS modul 6.3, SUMO Mot1 rescue 3.5, hERG protect -4.5, Cl transport mod -0.287, KCNQ1 act inactive and KCNQ1 block inactive.
Screening CC1CCc2c(sc3ncnc(SCC(=O)c4ccccc4)c23)C1 (stereo not drawn) returned AI-2 QS modul 26.5, SUMO Mot1 rescue 15.8, hERG protect -5.0, Cl transport mod 2.04, KCNQ1 act inactive and KCNQ1 block inactive.
For O=C(CCN1C(=O)S/C(=C\c2ccccc2)C1=O)NC1CCS(=O)(=O)C1 (stereo not drawn) the results were AI-2 QS modul 5.3, SUMO Mot1 rescue 0.4, hERG protect -13.4, KCNQ1 act inactive and KCNQ1 block inactive.
For CC(C)Cn1c(N)c(C(=O)COC(=O)CCc2nc3ccccc3c(=O)[nH]2)c(=O)n(C)c1=O the results were SUMO Mot1 rescue -9.3.
`Clc1ccc2c(N/N=C/c3cccc(Br)c3)ccnc2c1` gave AI-2 QS modul 25.6, SUMO Mot1 rescue 23.6, hERG protect -3.3, Cl transport mod 0.538, KCNQ1 act inactive and KCNQ1 block 9*.
`Cc1ccc(Sc2ncccc2C(=O)O)c(C)c1` gave AI-2 QS modul -87.6*, SUMO Mot1 rescue 15.8, hERG protect -4.0, Cl transport mod 0.0121, KCNQ1 act inactive and KCNQ1 block inactive.
CCOc1ccc(NC(=S)NS(=O)(=O)c2cc(Br)ccc2OCC)cc1 was read as AI-2 QS modul 10.2, SUMO Mot1 rescue 12.8, hERG protect 7.1*, KCNQ1 act inactive and KCNQ1 block inactive.
For CCN(C[C@H]1N[C@@](CC)(C(=O)OC)[C@H]2C(=O)N(C)C(=O)[C@@H]12)C(=O)Nc1ccc(C)cc1 the results were SUMO Mot1 rescue -1.4.
For O=C(Nc1cccc(C(F)(F)F)c1)N1CCC(c2nc(-c3ccc(F)cc3)no2)CC1 the results were AI-2 QS modul 37.2, SUMO Mot1 rescue 4.9, hERG protect -14.8, Cl transport mod 0.52, KCNQ1 act inactive and KCNQ1 block 7*.
`CC(CN(C)Cc1ccccc1)OC(=O)c1cccs1` (stereo not drawn) gave AI-2 QS modul -1.5, SUMO Mot1 rescue -6.2, hERG protect 46.5*, Cl transport mod -0.0425, KCNQ1 act inactive and KCNQ1 block inactive.
`Clc1cccc(N/N=C/c2ccc(N3CCOCC3)cc2)c1` gave AI-2 QS modul 36.6, SUMO Mot1 rescue 326.3*, hERG protect -1.6, Cl transport mod -0.83, KCNQ1 act inactive and KCNQ1 block inactive.
For CCCCc1cc(=O)oc2cc(OCC(=O)N[C@@H](Cc3ccccc3)C(=O)O)ccc12 the results were AI-2 QS modul 23.3, SUMO Mot1 rescue 523.0*, hERG protect -7.3, KCNQ1 act inactive and KCNQ1 block inactive.
Screening COC(=O)c1nc(Cl)c(Cl)c(N)c1Cl returned AI-2 QS modul -1.9, SUMO Mot1 rescue 10.0, hERG protect -3.6, Cl transport mod 0.0382, KCNQ1 act inactive and KCNQ1 block inactive.
For CN(c1ccccc1)S(=O)(=O)c1cccc(NC(=O)CSc2ncc(C(F)(F)F)cc2Cl)c1 the results were AI-2 QS modul 26.0, SUMO Mot1 rescue 40.5, hERG protect -3.9, Cl transport mod -0.0298, KCNQ1 act inactive and KCNQ1 block 7*.
For O=C(C[n+]1ccc(C(=O)NCc2ccccc2)cc1)c1ccc(Cl)cc1 the results were AI-2 QS modul 29.1, SUMO Mot1 rescue -6.8, hERG protect -10.5, KCNQ1 act inactive and KCNQ1 block inactive.
CCC/C(=N\NC(=O)C1CC1)c1ccccc1 was read as AI-2 QS modul 15.8, SUMO Mot1 rescue -1.4, hERG protect -5.0, KCNQ1 act inactive and KCNQ1 block inactive.
CCCCN(C)CCn1c(=S)[nH]c2ncccc2c1=O was read as AI-2 QS modul 3.5, SUMO Mot1 rescue -4.3, hERG protect -9.2, Cl transport mod 2.95, KCNQ1 act inactive and KCNQ1 block inactive.
For COc1cc(OC)cc(C(=O)Nc2ccccc2C(=O)NC2CC2)c1 the results were SUMO Mot1 rescue -5.4.
For O=C(COC(=O)CCNS(=O)(=O)c1ccc2c(c1)OCCO2)NC1CCCc2ccccc21 (stereo not drawn) the results were AI-2 QS modul 26.8, SUMO Mot1 rescue 1.2, hERG protect 5.3*, Cl transport mod -0.841, KCNQ1 act inactive and KCNQ1 block inactive.
`O=C(NC1CCCCCC1)C1CC(=O)N(Cc2ccccc2)C1` (stereo not drawn) gave AI-2 QS modul 6.1, SUMO Mot1 rescue -17.5, hERG protect -16.6, Cl transport mod 0.581, KCNQ1 act inactive and KCNQ1 block inactive.
